Assay [1] deals with T1, EZH1/2 (Mus musculus) (UniProt Q61188+P70351). Kind of assay: Inhibition of Ezh1/2 in Igfbp5-treated wild-type C57BL/6 mouse fetal metatarsal bone assessed as reduction in hypertrophic cell size at 2 uM. In kind it is tissue-based. In a few lines:
(§1)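 Fetal metatarsals (middle three) from E18 wild-type C57BL/6 mice cultured 3 days at 37 °C, 5% CO2 in α-MEM with 0.2% BSA, 0.1 mM β-glycerophosphate, 50 µg ml-1 ascorbic acid. DMSO or UNC1999 (2 µM), ± Igf1 100 ng ml-1, Igfbp3 50 nM or Igfbp5 50 nM, added at start and refreshed day 2. Hypertrophic cell heights averaged within a 100×100 µm area at HZ centre; N = 6.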

Assay [2] concerns the target T1, EZH1/2 (Mus musculus). Kind of assay: Inhibition of Ezh1/2 in wild-type C57BL/6 mouse isolated primary chondrocytes assessed as increase in Cdkn2b expression at 2 uM by RT-PCR analysis. In kind it is cell-based. To be noted: Primary chondrocyte. In a few lines: (§2)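 Monolayer primary chondrocytes from 1-week-old wild-type mice received DMSO or UNC1999 (2 µM final) 16 h after plating. RNA was extracted and Cdkn2a and Cdkn2b mRNA quantified by real-time RT-PCR; N = 6.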

Assay [3] has as its target T1, EZH1/2 (Mus musculus). Briefly: Inhibition of Ezh1/2 in wild-type C57BL/6 mouse isolated primary chondrocyte pellets assessed as reduction in cell hypertrophy at 2 uM measured after 1 week by alcian blue staining based assay. The settings on record: time 1.0 weeks. In a few lines:
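Wild-type chondrocyte pellets were cultured in 0.1% FBS medium with DMSO or 2 µM UNC1999 (from 16 h, refreshed every other day). Alcian blue-stained histological sections were examined for cell size at different time points, including 1 week.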

Assay [4] has as its target T1, EZH1/2 (Mus musculus). Briefly: Inhibition of Ezh1/2 in wild-type C57BL/6 mouse isolated primary chondrocytes transfected with Cdkn2b SiRNA assessed as reduction in cell proliferation at 2 uM measured after 24 hrs by [3H]thymidine based liquid scintillation counting analysis. To be noted: Primary chondrocyte. In a few lines: (§3)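 Primary chondrocytes (1×10^5 per well) from 1-week-old wild-type mice were hyaluronidase-treated (5 U ml-1, 6 h) at 40 h. They were then transfected with 40 pmol siRNA against Cdkn2a and/or Cdkn2b, or scrambled control, using Lipofectamine 2000. DMSO or 2 µM UNC1999 was added 16 h post-transfection. Proliferation was measured 24 h later by 3H-thymidine uptake and scintillation counting; N = 6.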

Assay [5] has as its target T1, EZH1/2 (Mus musculus). Kind of assay: Inhibition of Ezh1/2 in Igfbp3-treated wild-type C57BL/6 mouse fetal metatarsal bone assessed as reduction in hypertrophic cell size at 2 uM. The format is tissue-based. In a few lines:
as §1

In assay [6] the target is T1, EZH1/2 (Mus musculus). Briefly: Inhibition of Ezh1/2 in wild-type C57BL/6 mouse isolated primary chondrocytes assessed as increase in Cdkn2a expression at 2 uM by RT-PCR analysis. In kind it is cell-based. The settings on record: Primary chondrocyte. In a few lines:
as §2

For assay [7], the target named is T1, EZH1/2 (Mus musculus). Briefly: Inhibition of Ezh1/2 in wild-type C57BL/6 mouse isolated primary chondrocyte pellets assessed as increase in Igfbp3 expression at 2 uM by RT-PCR analysis. In kind it is cell-based. The method in brief: (§4)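 Pellets of 2.4×10^5 primary chondrocytes from 1-week-old wild-type mice (400 g, 10 min) were cultured up to 4 weeks, switched to 0.1% FBS medium after 16 h. DMSO or UNC1999 (2 µM final) was added at 16 h and refreshed every other day. Col10a1, Ihh, Igfbp3 and Igfbp5 mRNA were measured by real-time RT-PCR at several time points; two-way ANOVA, N = 6.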

Assay [8] has as its target T1, EZH1/2 (Mus musculus). Kind of assay: Inhibition of Ezh1/2 in wild-type C57BL/6 mouse isolated primary chondrocyte pellets assessed as increase in Igfbp5 expression at 2 uM by RT-PCR analysis. The format is cell-based. In a few lines:
as §4

For assay [9], the target named is T1, EZH1/2 (Mus musculus). Kind of assay: Inhibition of Ezh1/2 in wild-type C57BL/6 mouse fetal metatarsal bone assessed as reduction in H3K27me3 expression at 2 microM by immunohistochemical analysis. The format is tissue-based. In a few lines:
(§5)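 E18 wild-type C57BL/6 metatarsals cultured 3 days with DMSO or 2 µM UNC1999, added at start and refreshed day 2. Paraffin sections were proteinase K retrieved (100 µg ml-1, 30 min, room temperature) and peroxidase blocked. They were immunostained with anti-H3K27me2 or anti-H3K27me3 (1:1,000) by ABC/DAB.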

Assay [10] concerns the target T1, EZH1/2 (Mus musculus). Briefly: Inhibition of Ezh1/2 in wild-type C57BL/6 mouse isolated primary chondrocyte pellets assessed as reduction in Col10a1 expression at 2 uM by RT-PCR analysis. In kind it is cell-based. The method in brief: as §4
Assay [11] has as its target T1, EZH1/2 (Mus musculus). Briefly: Inhibition of Ezh1/2 in wild-type C57BL/6 mouse isolated primary chondrocyte pellets assessed as reduction in H3K27me2 level at 2 uM measured after 1 week by immunohistological staining based assay. The format is cell-based. To be noted: time 1.0 weeks. The method in brief:
(§6)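 Chondrocyte pellets (2.4×10^5 cells, from 1-week-old wild-type mice) were kept in 0.1% FBS medium with DMSO or 2 µM UNC1999 from 16 h, refreshed every other day, for 1 week. Sections were immunostained for H3K27me2 or H3K27me3 (1:1,000, proteinase K retrieval, DAB).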

Assay [12] deals with T1, EZH1/2 (Mus musculus). Kind of assay: Inhibition of Ezh1/2 in wild-type C57BL/6 mouse fetal metatarsal bone assessed as reduction in hypertrophic cell size at 2 uM. In kind it is tissue-based. In a few lines:
as §1

Assay [13] deals with T1, EZH1/2 (Mus musculus). Briefly: Inhibition of Ezh1/2 in wild-type C57BL/6 mouse isolated primary chondrocyte monolayer culture assessed as increase in Igfbp5 expression at 2 uM by immunostaining analysis. The format is cell-based.
Assay [14] deals with T1, EZH1/2 (Mus musculus). Kind of assay: Inhibition of Ezh1/2 in Igf1-treated wild-type C57BL/6 mouse fetal metatarsal bone assessed as reduction in hypertrophic cell size at 2 uM. In kind it is tissue-based. In a few lines: as §1
The target of assay [15] is T1, EZH1/2 (Mus musculus). Briefly: Inhibition of Ezh1/2 in wild-type C57BL/6 mouse isolated primary chondrocytes assessed as reduction in cell proliferation at 2 uM by [3H]thymidine based liquid scintillation counting analysis. To be noted: Primary chondrocyte. In a few lines:
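Monolayer primary chondrocytes (2×10^5 per well) from 1-week-old wild-type mice were treated with DMSO or 2 µM UNC1999 from 16 h after plating. At 24 h after plating they were labelled with 1 µCi 3H-thymidine for 16 h, washed and collagenase-detached. Radioactivity was read by liquid scintillation counting; N = 6.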

The target of assay [16] is T1, EZH1/2 (Mus musculus). Briefly: Inhibition of Ezh1/2 in wild-type C57BL/6 mouse isolated primary chondrocyte monolayer culture assessed as increase in Igfbp3 expression at 2 uM by immunostaining analysis. The format is cell-based.
For assay [17], the target named is T1, EZH1/2 (Mus musculus). Briefly: Inhibition of Ezh1/2 in wild-type C57BL/6 mouse fetal metatarsal bone assessed as increase in Igfbp3 expression at 2 uM by immunostaining assay. The format is tissue-based.
The target in assay [18] is T1, EZH1/2 (Mus musculus). Kind of assay: Inhibition of Ezh1/2 in wild-type C57BL/6 mouse fetal metatarsal bone assessed as increase in Igfbp5 expression at 2 uM by immunostaining assay. In kind it is tissue-based.
Assay [19] addresses T1, EZH1/2 (Mus musculus). Kind of assay: Inhibition of Ezh1/2 in wild-type C57BL/6 mouse isolated primary chondrocyte pellets assessed as reduction in Ihh expression at 2 uM by RT-PCR analysis. The format is cell-based. The method in brief: as §4
The target of assay [20] is T1, EZH1/2 (Mus musculus). Briefly: Inhibition of Ezh1/2 in wild-type C57BL/6 mouse isolated primary chondrocyte pellets assessed as reduction in H3K27me3 level at 2 uM measured after 1 week by immunohistological staining based assay. The format is cell-based. The settings on record: time 1.0 weeks. In a few lines: as §6
The target in assay [21] is T1, EZH1/2 (Mus musculus). Kind of assay: Inhibition of Ezh1/2 in wild-type C57BL/6 mouse isolated primary chondrocytes transfected with Cdkn2a SiRNA assessed as reduction in cell proliferation at 2 uM measured after 24 hrs by [3H]thymidine based liquid scintillation counting analysis. To be noted: Primary chondrocyte. In a few lines: as §3
For assay [22], the target named is T1, EZH1/2 (Mus musculus). Kind of assay: Inhibition of Ezh1/2 in wild-type C57BL/6 mouse fetal metatarsal bone assessed as reduction in H3K27me2 expression at 2 microM by immunohistochemical analysis. In kind it is tissue-based. In a few lines: as §5

Active and inactive are the calls of the source. No cut-off for these calls is given here.

As for `CCCc1cc(C)[nH]c(=O)c1CNC(=O)c1cc(-c2ccc(N3CCN(C(C)C)CC3)nc2)cc2c1cnn2C(C)C`, the inhibition result in [1], in assay [2], in assay [3], in [5], in [6] and in assay [8] was “Active” in each case. Moreover, the inhibition entry in assay [9], in assay [10], in assay [11], in [12], in [15] and in assay [16] was “Active” each time. The inhibition result in assay [17], in [18], in [19], in assay [20] and in [22] was “Active” each time. Also, the inhibition entry in [4], in [7], in assay [13], in assay [14] and in assay [21] was “inactive” each time.

Source of the values: ChEMBL document CHEMBL5712892, “EZH1 and EZH2 promote skeletal growth by repressing inhibitors of chondrocyte proliferation and hypertrophy” (Nat Commun, 2016).
